Four compounds from ChEMBL document CHEMBL4390639, “Design, Synthesis, and Biological Evaluation of Novel Allosteric Protein Disulfide Isomerase Inhibitors” (J Med Chem, 2019) can be followed below.

Active and inactive are the calls of the source. The calls are words filed in the database; no cut-off is given here.

For test [1], the target named is 72 kDa type IV collagenase (Homo sapiens) (UniProt P08253). Kind of test: Inhibition of MMP2 activity in human U87MG cells at 10 uM […] by gelatin zymographic method. Type of test: cell-based.
Test [2] concerns U-87 MG. Kind of test: Down regulation of cleaved MMP2 expression in human U87MG cells at 10 uM measured after 24 hrs by Western blot analysis. The test is classed as functional, cell-based. The settings on record: U-87MG ATCC. For orientation: In western blotting, separated proteins are transferred to a membrane and probed.
Test [3] concerns Protein disulfide-isomerase (Homo sapiens), P07237 [H256A]. Kind of test: Inhibition of recombinant human N-terminal His-tagged PDI H256A mutant expressed in Escherichia coli BL21 (DE3) pLysS at 100 uM measured after 1 hr by ANS dye based fluorescence spectra analysis.
Test [4] relates to A 172. Kind of test: Induction of morphological changes in human A172 cells assessed as vesicle formation at 11 uM measured after 48 hrs by Giemsa-staining based microscopic analysis. The test is classed as functional, cell-based.
Test [5] has as its system U-87 MG. Kind of test: Down regulation of CTHRC1 gene expression in human U87MG cells at 10 uM incubated for 4 hrs followed by bromouridine addition during last 30 mins of incubation by TRIzol-reagent based Bru-Seq analysis relative to control. Type of test: functional, U-87MG ATCC.
Test [6] relates to U-87 MG. Put plainly: Up regulation of CHAC1 gene expression in human U87MG cells at 10 uM incubated for 4 hrs followed by bromouridine addition during last 30 mins of incubation by TRIzol-reagent based Bru-Seq analysis relative to control. The test is classed as functional, U-87MG ATCC. Put shortly: (§1)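 U87MG cells exposed to compound or DMSO vehicle for 4 h, with 2 mM bromouridine added for the final 30 min. Total RNA isolated with TRIzol; Bru-labelled nascent RNA captured on anti-BrdU antibody-conjugated magnetic beads and sequenced. Transcript abundance expressed as RPKM relative to DMSO. Experiment performed once.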

Test [7] deals with U-87 MG. Put plainly: Down regulation of KCTD4 gene expression in human U87MG cells at 10 uM incubated for 4 hrs followed by bromouridine addition during last 30 mins of incubation by TRIzol-reagent based Bru-Seq analysis relative to control. Type of test: functional, U-87MG ATCC.
The subject of test [8] is U-87 MG. Kind of test: Down regulation of MAD2L1 gene expression in human U87MG cells at 10 uM incubated for 4 hrs followed by bromouridine addition during last 30 mins of incubation by TRIzol-reagent based Bru-Seq analysis relative to control. Type of test: functional, U-87MG ATCC. Put shortly:
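Nascent transcription (Bru-seq) in U87MG cells: treatment at 10 μM for 4 h, with 2 mM bromouridine added for the final 30 min. Total RNA isolated with TRIzol; Bru-labelled RNA captured using anti-BrdU antibody on magnetic beads, then sequenced. Transcript traces reported as RPKM compared with DMSO-treated cells. Single experiment.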

Test [9] relates to U-87 MG. Kind of test: Up regulation of HSPH1 gene expression in human U87MG cells at 10 uM incubated for 4 hrs followed by bromouridine addition during last 30 mins of incubation by TRIzol-reagent based Bru-Seq analysis relative to control. Type of test: functional, U-87MG ATCC. The method, boiled down:
as §1

The subject of test [10] is U-87 MG. Kind of test: Down regulation of ANKRD36 gene expression in human U87MG cells at 10 uM incubated for 4 hrs followed by bromouridine addition during last 30 mins of incubation by TRIzol-reagent based Bru-Seq analysis relative to control. The test is classed as functional, U-87MG ATCC.
Test [11] deals with U-87 MG. Put plainly: Up regulation of ATP6 V0D2 gene expression in human U87MG cells at 10 uM incubated for 4 hrs followed by bromouridine addition during last 30 mins of incubation by TRIzol-reagent based Bru-Seq analysis relative to control. Type of test: functional, U-87MG ATCC. The method, boiled down:
as §1

Test [12] relates to U-87 MG. Kind of test: Down regulation of HIST1H2BC gene expression in human U87MG cells at 10 uM incubated for 4 hrs followed by bromouridine addition during last 30 mins of incubation by TRIzol-reagent based Bru-Seq analysis relative to control. The test is classed as functional, U-87MG ATCC.
The subject of test [13] is U-87 MG. Put plainly: Down regulation of AKAP5 gene expression in human U87MG cells at 10 uM incubated for 4 hrs followed by bromouridine addition during last 30 mins of incubation by TRIzol-reagent based Bru-Seq analysis relative to control. Type of test: functional, U-87MG ATCC.
Test [14] relates to U-87 MG. Put plainly: Up regulation of NGF gene expression in human U87MG cells at 10 uM incubated for 4 hrs followed by bromouridine addition during last 30 mins of incubation by TRIzol-reagent based Bru-Seq analysis relative to control. The test is classed as functional, U-87MG ATCC. The method, boiled down:
as §1

Test [15] has as its system U-87 MG. Put plainly: Up regulation of DEDD2 gene expression in human U87MG cells at 10 uM incubated for 4 hrs followed by bromouridine addition during last 30 mins of incubation by TRIzol-reagent based Bru-Seq analysis relative to control. Type of test: functional, U-87MG ATCC. Put shortly: as §1
The test system of test [16] is U-87 MG. Put plainly: Up regulation of INHBA gene expression in human U87MG cells at 10 uM incubated for 4 hrs followed by bromouridine addition during last 30 mins of incubation by TRIzol-reagent based Bru-Seq analysis relative to control. Type of test: functional, U-87MG ATCC. Put shortly:
as §1

Test [17] concerns U-87 MG. Kind of test: Down regulation of BARD1 gene expression in human U87MG cells at 10 uM incubated for 4 hrs followed by bromouridine addition during last 30 mins of incubation by TRIzol-reagent based Bru-Seq analysis relative to control. The test is classed as functional, U-87MG ATCC.
Test [18] deals with U-87 MG. Put plainly: Down regulation of AC006206.2 gene expression in human U87MG cells at 16 uM incubated for 4 hrs followed by bromouridine addition during last 30 mins of incubation by TRIzol-reagent based Bru-Seq analysis relative to control. Type of test: functional, U-87MG ATCC. Put shortly:
as §1

For test [19], the system named is U-87 MG. Kind of test: Up regulation of BAG3 gene expression in human U87MG cells at 16 uM incubated for 4 hrs followed by bromouridine addition during last 30 mins of incubation by TRIzol-reagent based Bru-Seq analysis relative to control. Type of test: functional, U-87MG ATCC. Put shortly: as §1
For test [20], the system named is U-87 MG. Put plainly: Up regulation of BCO2 gene expression in human U87MG cells at 16 uM incubated for 4 hrs followed by bromouridine addition during last 30 mins of incubation by TRIzol-reagent based Bru-Seq analysis relative to control. The test is classed as functional, U-87MG ATCC. Put shortly: as §1
For test [21], the system named is U-87 MG. Put plainly: Down regulation of GGT4P gene expression in human U87MG cells at 16 uM incubated for 4 hrs followed by bromouridine addition during last 30 mins of incubation by TRIzol-reagent based Bru-Seq analysis relative to control. Type of test: functional, U-87MG ATCC.
The test system of test [22] is U-87 MG. Put plainly: Up regulation of HMOX1 gene expression in human U87MG cells at 16 uM incubated for 4 hrs followed by bromouridine addition during last 30 mins of incubation by TRIzol-reagent based Bru-Seq analysis relative to control. Type of test: functional, U-87MG ATCC. The method, boiled down: as §1
Test [23] relates to U-87 MG. Kind of test: Down regulation of AC124276.2 gene expression in human U87MG cells at 16 uM incubated for 4 hrs followed by bromouridine addition during last 30 mins of incubation by TRIzol-reagent based Bru-Seq analysis relative to control. The test is classed as functional, U-87MG ATCC.
Test [24] concerns U-87 MG. Kind of test: Up regulation of GCLC gene expression in human U87MG cells at 16 uM incubated for 4 hrs followed by bromouridine addition during last 30 mins of incubation by TRIzol-reagent based Bru-Seq analysis relative to control. Type of test: functional, U-87MG ATCC. Put shortly: as §1
Test [25] deals with U-87 MG. Put plainly: Down regulation of PRLR gene expression in human U87MG cells at 16 uM incubated for 4 hrs followed by bromouridine addition during last 30 mins of incubation by TRIzol-reagent based Bru-Seq analysis relative to control. Type of test: functional, U-87MG ATCC. Put shortly: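 Bru-seq in U87MG cells treated at 16 μM for 4 h; 2 mM bromouridine present during the last 30 min. TRIzol total RNA, then anti-BrdU bead capture of labelled RNA and sequencing. Readout is RPKM traces versus DMSO control. Performed once.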

Test [26] has as its system U-87 MG. Put plainly: Down regulation of CTHRC1 gene expression in human U87MG cells at 16 uM incubated for 4 hrs followed by bromouridine addition during last 30 mins of incubation by TRIzol-reagent based Bru-Seq analysis relative to control. Type of test: functional, U-87MG ATCC. Put shortly: as §1

Protein disulfide-isomerase (Homo sapiens), P07237 [H256A], sequence (P07237 whole entry H256A): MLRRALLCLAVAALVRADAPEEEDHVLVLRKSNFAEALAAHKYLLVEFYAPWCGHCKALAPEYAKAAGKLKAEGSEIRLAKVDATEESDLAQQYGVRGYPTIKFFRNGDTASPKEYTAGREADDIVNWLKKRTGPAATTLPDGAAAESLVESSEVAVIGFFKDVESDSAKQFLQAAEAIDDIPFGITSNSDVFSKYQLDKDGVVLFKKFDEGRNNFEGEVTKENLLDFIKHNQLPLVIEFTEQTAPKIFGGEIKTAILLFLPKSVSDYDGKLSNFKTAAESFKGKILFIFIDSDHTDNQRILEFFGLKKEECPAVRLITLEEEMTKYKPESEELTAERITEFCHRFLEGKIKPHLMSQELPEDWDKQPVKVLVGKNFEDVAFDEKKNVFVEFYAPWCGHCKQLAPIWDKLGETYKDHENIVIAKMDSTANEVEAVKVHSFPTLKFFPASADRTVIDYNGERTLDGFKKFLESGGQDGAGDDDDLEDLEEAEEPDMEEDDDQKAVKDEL
72 kDa type IV collagenase (Homo sapiens), sequence (P08253 110-660 limits assumed): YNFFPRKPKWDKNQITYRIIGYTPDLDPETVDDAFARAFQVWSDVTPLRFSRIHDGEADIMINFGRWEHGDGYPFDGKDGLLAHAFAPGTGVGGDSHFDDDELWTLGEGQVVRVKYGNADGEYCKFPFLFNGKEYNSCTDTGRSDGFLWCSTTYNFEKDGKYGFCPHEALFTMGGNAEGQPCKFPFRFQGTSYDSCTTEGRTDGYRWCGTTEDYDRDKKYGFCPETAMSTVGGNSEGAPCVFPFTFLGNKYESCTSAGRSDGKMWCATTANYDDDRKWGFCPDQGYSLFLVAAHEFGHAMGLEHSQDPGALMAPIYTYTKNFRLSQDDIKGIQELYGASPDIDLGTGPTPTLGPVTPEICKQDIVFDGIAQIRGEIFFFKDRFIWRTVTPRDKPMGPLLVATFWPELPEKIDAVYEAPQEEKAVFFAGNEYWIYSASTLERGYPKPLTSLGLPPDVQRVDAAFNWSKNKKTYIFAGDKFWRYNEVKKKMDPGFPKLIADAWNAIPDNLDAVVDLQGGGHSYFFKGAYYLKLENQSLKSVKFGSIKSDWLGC

On to `O=C(/C=C/c1ccc(-c2cccnc2)cc1)c1cccc(O)c1`, for which the inhibition result in test [1] is “Active”. The outcome in test [2] was Active.

Take `CCCCCN(CCCCC)S(=O)(=O)c1ccc(C(=O)/C=C/c2cccc(O)c2)cc1`: in test [3], the inhibition result is “Active”. In addition, the result in [4] was Active.

`CCCCCN(CCCCC)S(=O)(=O)c1ccc(C(=O)/C=C/c2cccc(C#N)c2)cc1`: the “fold change (FC)” value worked out at 2.4 in test [5]; 40.9 in [6]; 2.8 in test [7]; 2.4 in test [8]; 20 in test [9]; 2.4 in [10]. Moreover, the “fold change (FC)” value in test [11] is listed as 11.9; in test [12], 2.3; in test [13], 3.4; in test [14], 10; in test [15], 11; in test [16], 27. For the same compound, the “fold change (FC)” value in test [17] is given as 2.3.

As to `COC(=O)c1cccc(/C=C/C(=O)c2cccc(O)c2)c1`, the “fold change (FC)” value in test [18] worked out at 3.9; in [19] it was 1.9; in test [20] it was 1.9; in test [21], 3.3; in [22] it was 21.6; in test [23], 2.9. The “fold change (FC)” value was 1.9 in test [24], 2.6 in test [25] and 3.4 in test [26].
